Measurements reported in ChEMBL document CHEMBL1131139, “Synthesis and antibacterial activity of ketolides (6-O-methyl-3-oxoerythromycin derivatives): a new class of antibacterials highly potent against macrolide-resistant and -susceptible respiratory pathogens” (1998).
≈ marks a conversion by molar mass, not a printed value.

Assays:
Escherichia coli = assay: In vitro inhibitory activity against Escherichia coli (250 UC5); type: functional
How it was run: (§1)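 Two-fold agar dilution on Mueller-Hinton agar (pH 7.4). Inoculum from overnight plate cultures suspended in Mueller-Hinton broth, adjusted to 10^9 CFU/mL, diluted 1:200 and spotted by multipoint inoculator at about 10^4 CFU/spot. Plates incubated 37 °C for 20 h. MIC taken as lowest concentration with no visible growth.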

Haemophilus influenzae [1] = assay: In vitro inhibitory activity against Haemophilus influenzae (351CB12); type: functional; how it was run: as §1
Haemophilus influenzae [2] = assay: In vitro inhibitory activity against Haemophilus influenzae (351HT3); type: functional; how it was run: as §1
[3] = system: Staphylococcus epidermidis; assay: In vitro inhibitory activity against Staphylococcus epidermidis (EryRi 012GO11i); type: functional; how it was run: as §1
Staphylococcus aureus [4] = assay: In vitro inhibitory activity against Staphylococcus aureus (011UC4); type: functional; how it was run: as §1
Staphylococcus aureus [5] = assay: In vitro inhibitory activity against Staphylococcus aureus (EryRi 011GO25i); type: functional; how it was run: as §1
Streptococcus pneumoniae [6] = assay: In vitro inhibitory activity against Streptococcus pneumoniae (032UC1); type: functional; how it was run: as §1
Streptococcus pneumoniae [7] = assay: In vitro inhibitory activity against Streptococcus pneumoniae (EryRc 030SJ1); type: functional; how it was run: as §1
Streptococcus pneumoniae [8] = assay: In vitro inhibitory activity against Streptococcus pneumoniae (EryRi 030SJ5i); type: functional; how it was run: as §1
Streptococcus pyogenes [9] = assay: In vitro inhibitory activity against Streptococcus pyogenes (02A1UC1); type: functional; how it was run: as §1
[10] = system: Staphylococcus epidermidis; assay: In vitro inhibitory activity against Staphylococcus epidermidis (EryRc 011CB2)
Mus musculus [11] = assay: (§2) In Vivo evaluation for its effective dose against Haemophilus influenzae (351RD7 AmpR beta (+)); type: functional
How it was run: (§3)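 Male Charles River CD1 mice, 20-22 g, 10 per dose group, infected intraperitoneally with 0.5 mL diluted overnight broth culture (physiological buffer or 5% hog mucine) at 10-100 times the minimal lethal dose. Compound suspended in carboxymethylcellulose, 0.5 mL given orally immediately and 4 h postinfection. Survival followed 8-10 days; ED50 (unitary dose protecting 50% from death) by Litchfield-Wilcoxon probit method.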

Mus musculus [12] = assay: (§4) In Vivo evaluation for its effective dose against Haemophilus influenzae (351GR1); type: functional; how it was run: as §3
Mus musculus [13] = assay: (§5) In Vivo evaluation for its effective dose against Haemophilus influenzae (351TO19 AmpR beta (-)); type: functional; how it was run: as §3
Mus musculus [14] = assay: (§6) In Vivo evaluation for its effective dose against Staphylococcus aureus (011GO25 EryRi.; type: functional; how it was run: as §3
Mus musculus [15] = assay: (§7) In Vivo evaluation for its effective dose against Staphylococcus aureus (011UC4).; type: functional; how it was run: as §3
Mus musculus [16] = assay: (§8) In Vivo evaluation for its effective dose against Streptococcus pneumoniae (030Cr29 EryRc); type: functional; how it was run: as §3
Mus musculus [17] = assay: (§9) In Vivo evaluation for its effective dose against Streptococcus pneumoniae (030MV2 EryRc); type: functional; how it was run: as §3
Mus musculus [18] = assay: (§10) In Vivo evaluation for its effective dose against Streptococcus pneumoniae (030RO1 EryRi); type: functional; how it was run: as §3
Mus musculus [19] = assay: (§11) In Vivo evaluation for its effective dose against Streptococcus pneumoniae (030SJ1 EryRc); type: functional; how it was run: as §3
Mus musculus [20] = assay: (§12) In Vivo evaluation for its effective dose against Streptococcus pneumoniae (030SJ6 EryRc); type: functional; how it was run: as §3
Mus musculus [21] = assay: (§13) In Vivo evaluation for its effective dose against Streptococcus pneumoniae (032UC1); type: functional; how it was run: as §3
Mus musculus [22] = assay: (§14) In Vivo evaluation for its effective dose against Streptococcus pyogenes (02A1UC1); type: functional; how it was run: as §3
Staphylococcus aureus [23] = assay: In vitro inhibitory activity against Staphylococcus aureus (EryRc 011CB20); type: functional; how it was run: as §1
Streptococcus pyogenes [24] = assay: In vitro inhibitory activity against Streptococcus pyogenes (02A1UC1)
Enterococcus [25] = assay: In vitro inhibitory activity against enterococci EryRc (13); type: functional
Enterococcus [26] = assay: In vitro inhibitory activity against enterococci EryRi (19); type: functional
Haemophilus [27] = assay: In vitro inhibitory activity against Haemophilus AmpR (37); type: functional
Haemophilus [28] = assay: In vitro inhibitory activity against Haemophilus AmpS (43); type: functional
Haemophilus influenzae [29] = assay: as §2; type: functional; how it was run: as §3
Haemophilus influenzae [30] = assay: as §4; type: functional; how it was run: as §3
Haemophilus influenzae [31] = assay: as §5; type: functional; how it was run: as §3
Staphylococcus aureus [32] = assay: as §6; type: functional; how it was run: as §3
Staphylococcus aureus [33] = assay: as §7; type: functional; how it was run: as §3
Streptococcus pneumoniae [34] = assay: as §8; type: functional; how it was run: as §3
Streptococcus pneumoniae [35] = assay: as §9; type: functional; how it was run: as §3
Streptococcus pneumoniae [36] = assay: as §10; type: functional; how it was run: as §3
Streptococcus pneumoniae [37] = assay: as §11; type: functional; how it was run: as §3
Streptococcus pneumoniae [38] = assay: as §12; type: functional; how it was run: as §3
Streptococcus pneumoniae [39] = assay: as §13; type: functional; how it was run: as §3
Streptococcus pyogenes [40] = assay: as §14; type: functional; how it was run: as §3
[41] = In vitro inhibitory activity against Pneumococci EryRc (34); type: functional
[42] = In vitro inhibitory activity against Pneumococci PenR (65); type: functional
Streptococcus sp. [43] = assay: In vitro inhibitory activity against Streptococci EryR (27); type: functional
Streptococcus sp. [44] = assay: In vitro inhibitory activity against Streptococci EryRi (98); type: functional
Staphylococcus sp. = assay: In vitro inhibitory activity against Staphylococci EryRi (65); type: functional

Question: Which MIC (Escherichia coli) does the source give for `CC[C@H]1OC(=O)[C@H](C)C(=O)[C@H](C)[C@@H](O[C@@H]2O[C@H](C)C[C@H](N(C)C)[C@H]2O)[C@](C)(OC)C[C@@H](C)C(=O)[C@H](C)[C@H]2N(CCCCc3ccnc4ccccc34)C(=O)O[C@]12C` here?
Answer: 40 µg/mL (≈ 50.3 µM)

Question: What about the MIC (Haemophilus influenzae [1]) of the same compound?
Answer: 1.2 µg/mL (≈ 1.51 µM)

Question: And the MIC (Haemophilus influenzae [2])?
Answer: 1.2 µg/mL (≈ 1.51 µM)

Question: And the MIC [3]?
Answer: 0.15 µg/mL (≈ 0.188 µM)

Question: What about the MIC (Staphylococcus aureus [4]) of the same compound?
Answer: 0.04 µg/mL (≈ 0.0503 µM)

Question: What about the MIC (Staphylococcus aureus [5]) of the same compound?
Answer: 0.08 µg/mL (≈ 0.101 µM)

Question: What about the MIC (Streptococcus pneumoniae [6]) of the same compound?
Answer: 0.02 µg/mL (≈ 0.0251 µM)

Question: What about the MIC (Streptococcus pneumoniae [7]) of the same compound?
Answer: 1.2 µg/mL (≈ 1.51 µM)

Question: And the MIC (Streptococcus pneumoniae [8])?
Answer: 0.02 µg/mL (≈ 0.0251 µM)

Question: And the MIC (Streptococcus pyogenes [9])?
Answer: 0.02 µg/mL (≈ 0.0251 µM)

Question: What about the MIC [10] of the same compound?
Answer: 40 µg/mL (≈ 50.3 µM)

Question: With `CC[C@H]1OC(=O)[C@H](C)C(=O)[C@H](C)[C@@H](O[C@@H]2O[C@H](C)C[C@H](N(C)C)[C@H]2O)[C@](C)(OC)C[C@@H](C)C(=O)[C@H](C)[C@H]2N(NCCCc3ccnc4ccccc34)C(=O)O[C@]12C` as the compound, how does the MIC (Escherichia coli) read?
Answer: 40 µg/mL (≈ 50.2 µM)

Question: What about the MIC (Haemophilus influenzae [1]) of the same compound?
Answer: 0.6 µg/mL (≈ 0.753 µM)

Question: And the MIC (Haemophilus influenzae [2])?
Answer: 0.6 µg/mL (≈ 0.753 µM)

Question: What about the ED50 (Mus musculus [11]) of the same compound?
Answer: 116 mg/kg

Question: And the ED50 (Mus musculus [12])?
Answer: 142 mg/kg

Question: And the ED50 (Mus musculus [13])?
Answer: 410 mg/kg

Question: What about the ED50 (Mus musculus [14]) of the same compound?
Answer: 13 mg/kg

Question: What about the ED50 (Mus musculus [15]) of the same compound?
Answer: 20 mg/kg

Question: And the ED50 (Mus musculus [16])?
Answer: 15 mg/kg

Question: What about the ED50 (Mus musculus [17]) of the same compound?
Answer: 19 mg/kg

Question: And the ED50 (Mus musculus [18])?
Answer: 30 mg/kg

Question: What about the ED50 (Mus musculus [19]) of the same compound?
Answer: 42 mg/kg

Question: And the ED50 (Mus musculus [20])?
Answer: 17 mg/kg

Question: And the ED50 (Mus musculus [21])?
Answer: 15.8 mg/kg

Question: What about the ED50 (Mus musculus [22]) of the same compound?
Answer: 16 mg/kg

Question: And the MIC [3]?
Answer: 0.04 µg/mL (≈ 0.0502 µM)

Question: What about the MIC (Staphylococcus aureus [4]) of the same compound?
Answer: 0.02 µg/mL (≈ 0.0251 µM)

Question: And the MIC (Staphylococcus aureus [5])?
Answer: 0.08 µg/mL (≈ 0.1 µM)

Question: What about the MIC (Streptococcus pneumoniae [6]) of the same compound?
Answer: 0.02 µg/mL (≈ 0.0251 µM)

Question: What about the MIC (Streptococcus pneumoniae [7]) of the same compound?
Answer: 0.15 µg/mL (≈ 0.188 µM)

Question: And the MIC (Streptococcus pneumoniae [8])?
Answer: 0.02 µg/mL (≈ 0.0251 µM)

Question: What about the MIC (Staphylococcus aureus [23]) of the same compound?
Answer: 40 µg/mL (≈ 50.2 µM)

Question: And the MIC (Streptococcus pyogenes [24])?
Answer: 0.02 µg/mL (≈ 0.0251 µM)

Question: Which results are given for `CC[C@H]1OC(=O)[C@H](C)[C@@H](O[C@H]2C[C@@](C)(OC)[C@@H](O)[C@H](C)O2)[C@H](C)[C@@H](O[C@@H]2O[C@H](C)C[C@H](N(C)C)[C@H]2O)[C@](C)(O)C[C@@H](C)CN(C)[C@H](C)[C@@H](O)[C@]1(C)O` [AZITHROMYCIN]?
Answer: MIC50 (Enterococcus [25]): 10 µg/mL (≈ 13.4 µM); MIC90 (Enterococcus [25]): 40 µg/mL (≈ 53.4 µM); MIC50 (Enterococcus [26]): 40 µg/mL (≈ 53.4 µM); MIC90 (Enterococcus [26]): 40 µg/mL (≈ 53.4 µM); MIC (Escherichia coli): 20 µg/mL (≈ 26.7 µM); MIC (Haemophilus influenzae [1]): 1.2 µg/mL (≈ 1.6 µM); MIC (Haemophilus influenzae [2]): 1.2 µg/mL (≈ 1.6 µM); MIC50 (Haemophilus [27]): 0.3 µg/mL (≈ 0.401 µM); MIC90 (Haemophilus [27]): 1.2 µg/mL (≈ 1.6 µM); MIC50 (Haemophilus [28]): 0.15 µg/mL (≈ 0.2 µM); MIC90 (Haemophilus [28]): 1.2 µg/mL (≈ 1.6 µM); ED50 (Haemophilus influenzae [29]): 117 mg/kg; ED50 (Haemophilus influenzae [30]): 109 mg/kg; ED50 (Haemophilus influenzae [31]): 368 mg/kg; ED50 (Staphylococcus aureus [32]): > 100 mg/kg; ED50 (Staphylococcus aureus [33]): 60 mg/kg; ED50 (Streptococcus pneumoniae [34]): > 100 mg/kg; ED50 (Streptococcus pneumoniae [35]): > 100 mg/kg; ED50 (Streptococcus pneumoniae [36]): > 100 mg/kg; ED50 (Streptococcus pneumoniae [37]): > 100 mg/kg; ED50 (Streptococcus pneumoniae [38]): > 100 mg/kg; ED50 (Streptococcus pneumoniae [39]): > 50 mg/kg; ED50 (Streptococcus pyogenes [40]): 16 mg/kg; MIC50 [41]: 40 µg/mL (≈ 53.4 µM); MIC90 [41]: 40 µg/mL (≈ 53.4 µM); MIC50 [42]: 2.5 µg/mL (≈ 3.34 µM); MIC90 [42]: 40 µg/mL (≈ 53.4 µM); MIC [3]: 40 µg/mL (≈ 53.4 µM); MIC50 (Streptococcus sp. [43]): 10 µg/mL (≈ 13.4 µM); MIC90 (Streptococcus sp. [43]): 40 µg/mL (≈ 53.4 µM); MIC50 (Streptococcus sp. [44]): 40 µg/mL (≈ 53.4 µM); MIC90 (Streptococcus sp. [44]): 40 µg/mL (≈ 53.4 µM); MIC50 (Staphylococcus sp.): 40 µg/mL (≈ 53.4 µM); MIC90 (Staphylococcus sp.): 40 µg/mL (≈ 53.4 µM); MIC (Staphylococcus aureus [4]): 0.3 µg/mL (≈ 0.401 µM); MIC (Staphylococcus aureus [5]): 40 µg/mL (≈ 53.4 µM); MIC (Streptococcus pneumoniae [6]): 0.15 µg/mL (≈ 0.2 µM); MIC (Streptococcus pneumoniae [7]): 40 µg/mL (≈ 53.4 µM); MIC (Streptococcus pneumoniae [8]): 40 µg/mL (≈ 53.4 µM); MIC (Streptococcus pyogenes [9]): 0.6 µg/mL (≈ 0.801 µM); MIC (Staphylococcus aureus [23]): 40 µg/mL (≈ 53.4 µM)
